Drawing on ChEMBL document CHEMBL1124850, “Synthesis and antibacterial activity of thiazolo-, oxazolo-, and imidazolo[3,2-a][1,8]naphthyridinecarboxylic acids” (J Med Chem, 1990), this text covers MIC and IC50 for five compounds.

Values after ≈ are worked out from the molar mass of the structure shown.

Broadly, the MIC is the lowest concentration found to suppress growth. As usually defined, the IC50 is the midpoint of a concentration-inhibition curve. High values mean lower potency, low ones higher potency.

Experiment [1] relates to Klebsiella pneumoniae. The experiment in a line: Activity against Klebsiella pneumoniae (PCI-602). It is filed as functional. The essentials:
(§1)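 Agar dilution MIC: serial 2-fold dilutions in Mueller-Hinton agar, inoculum about 10^6 CFU/mL, incubated at 37 °C for 18 h. The MIC is the lowest concentration that prevents visible bacterial growth.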

In experiment [2] the test system is Staphylococcus aureus. The experiment in a line: Activity against Staphylococcus aureus (IID 803). In kind it is functional. The essentials:
as §1

Experiment [3] concerns Enterococcus faecalis. Description: Activity against Streptococcus faecalis (IID 682). In kind it is functional. A digest of the protocol: as §1
Experiment [4] deals with Nucleic Acid. Description: Inhibitory effect on DNA gyrase supercoiling activity from Escherichia coli K-12 C600. It is filed as functional.
Experiment [5] relates to Pseudomonas cepacia (Burkholderia cepacia). The experiment in a line: Activity against Pseudomonas cepacia (IID-1341).
Experiment [6] deals with Staphylococcus epidermidis. The experiment in a line: Activity against Staphylococcus epidermidis (IAM 1296). In kind it is functional. A digest of the protocol: as §1
For experiment [7], the system named is Pseudomonas aeruginosa. Description: Activity against Pseudomonas aeruginosa (E-2). In kind it is functional. A digest of the protocol:
as §1

For experiment [8], the system named is Klebsiella aerogenes. The experiment in a line: Activity against Enterobacter aerogenes (ATCC 13048). It is filed as functional. The essentials:
as §1

In experiment [9] the test system is Escherichia coli. The experiment in a line: Activity against Escherichia coli (K-12 C600). It is filed as functional. The essentials: as §1
For experiment [10], the system named is Escherichia coli. The experiment in a line: Activity against Escherichia coli (KC-14). It is filed as functional. A digest of the protocol:
as §1

For experiment [11], the system named is Acinetobacter calcoaceticus. Description: Activity against Acinetobacter calcoaceticus (AC54). It is filed as functional. A digest of the protocol:
as §1

Experiment [12] concerns Staphylococcus aureus. Description: Activity against Staphylococcus aureus (FDA207PJC-1). In kind it is functional. A digest of the protocol: as §1
In experiment [13] the test system is Bacillus subtilis. Description: Activity against Bacillus subtilis (ATCC 6633). In kind it is functional. A digest of the protocol: as §1
In experiment [14] the test system is Burkholderia cepacia. The experiment in a line: Activity against Pseudomonas cepacia (IID-1341). In kind it is functional. The essentials:
as §1

Take `CC1COc2c(C(=O)O)c(=O)c3cc(F)c(N4CCN(C)CC4)nc3n21` (centres undefined): the MIC was 0.78 µg/mL (≈ 2.15 µM) in experiment [1]; 12.5 µg/mL (≈ 34.5 µM) in [2]; greater than 25 µg/mL in [3]; greater than 25 µg/mL in [5]; greater than 25 µg/mL in experiment [6]; greater than 25 µg/mL in experiment [7]. The MIC was 6.25 µg/mL (≈ 17.2 µM) in experiment [8]; 12.5 µg/mL (≈ 34.5 µM) in experiment [9]; 6.25 µg/mL (≈ 17.2 µM) in experiment [10]; greater than 25 µg/mL in experiment [11]; 12.5 µg/mL (≈ 34.5 µM) in experiment [12]; 3.13 µg/mL (≈ 8.64 µM) in [13]. In experiment [4], the IC50 is 6.11 µg/mL (≈ 16.9 µM).

`CN1CCN(c2nc3c(cc2F)c(=O)c(C(=O)O)c2n3CCN2C)CC1`: the MIC came to 100 µg/mL (≈ 277 µM) in experiment [14]; 6.25 µg/mL (≈ 17.3 µM) in experiment [1]; 100 µg/mL (≈ 277 µM) in experiment [2]; 100 µg/mL (≈ 277 µM) in experiment [3]; 100 µg/mL (≈ 277 µM) in [6]; 100 µg/mL (≈ 277 µM) in [7]. Besides, the MIC in experiment [8] is 50 µg/mL (≈ 138 µM); in experiment [9] it was 50 µg/mL (≈ 138 µM); in experiment [10], 50 µg/mL (≈ 138 µM); in experiment [11] it was 100 µg/mL (≈ 277 µM); in experiment [12], 100 µg/mL (≈ 277 µM); in experiment [13], 25 µg/mL (≈ 69.2 µM). This compound had a concentration for half-maximal inhibition (IC50) in experiment [4] greater than 25 µg/mL.

In the case of `CN1CCN(c2nc3c(cc2F)c(=O)c(C(=O)O)c2n3CCS2)CC1`, the MIC in experiment [14] is 3.13 µg/mL (≈ 8.59 µM); in [1], 0.05 µg/mL (≈ 0.137 µM); in [2], 0.39 µg/mL (≈ 1.07 µM); in [3] it was 6.25 µg/mL (≈ 17.2 µM); in [6], 1.56 µg/mL (≈ 4.28 µM); in experiment [7], 1.56 µg/mL (≈ 4.28 µM). For the same compound, the MIC in experiment [8] is 0.2 µg/mL (≈ 0.549 µM); in experiment [9] it was 0.2 µg/mL (≈ 0.549 µM); in experiment [10], 0.2 µg/mL (≈ 0.549 µM); in [11], 0.39 µg/mL (≈ 1.07 µM); in [12], 0.39 µg/mL (≈ 1.07 µM); in experiment [13], 0.1 µg/mL (≈ 0.274 µM). Further, the IC50 in experiment [4] came out at 0.52 µg/mL (≈ 1.43 µM).

Consider `CCn1cc(C(=O)O)c(=O)c2cc(F)c(N3CCNCC3)nc21` [ENOXACIN], for which the MIC in experiment [14] is 6.25 µg/mL (≈ 19.5 µM); in [1], 0.1 µg/mL (≈ 0.312 µM); in [2], 0.78 µg/mL (≈ 2.44 µM); in [3], 3.13 µg/mL (≈ 9.77 µM); in [6], 3.13 µg/mL (≈ 9.77 µM); in experiment [7], 1.56 µg/mL (≈ 4.87 µM). The MIC is 0.2 µg/mL (≈ 0.624 µM) in experiment [8]; 0.2 µg/mL (≈ 0.624 µM) in experiment [9]; 0.2 µg/mL (≈ 0.624 µM) in experiment [10]; 3.13 µg/mL (≈ 9.77 µM) in experiment [11]; 0.78 µg/mL (≈ 2.44 µM) in [12]; 0.2 µg/mL (≈ 0.624 µM) in experiment [13].

For `CC1COc2c(N3CCN(C)CC3)c(F)cc3c(=O)c(C(=O)O)cn1c23` (centres undefined) [OFLOXACIN], the minimal inhibitory concentration (MIC) was found to be 6.25 µg/mL (≈ 17.3 µM) in [14]; 0.05 µg/mL (≈ 0.138 µM) in [1]; 0.39 µg/mL (≈ 1.08 µM) in [2]; 1.56 µg/mL (≈ 4.32 µM) in experiment [3]; 0.78 µg/mL (≈ 2.16 µM) in experiment [6]; 1.56 µg/mL (≈ 4.32 µM) in [7]. Further, the MIC in [8] is 0.1 µg/mL (≈ 0.277 µM); in experiment [9], 0.2 µg/mL (≈ 0.553 µM); in experiment [10] it was 0.1 µg/mL (≈ 0.277 µM); in experiment [11], 0.39 µg/mL (≈ 1.08 µM); in experiment [12], 0.39 µg/mL (≈ 1.08 µM); in experiment [13], 0.1 µg/mL (≈ 0.277 µM). Further, in experiment [4], the IC50 was found to be 0.59 µg/mL (≈ 1.63 µM).
